# Source: PMC4216208 (Journal of Medicinal Chemistry, 2014)
# Legend:
# C. elegans [1] = experiment: Bioaccumulation in C. elegans; type: in vitro ADME, Caenorhabditis elegans; settings: late-stage L4 worms, 10 μM (2 nmol/mg worm), 6 h, LC-MS of homogenates
# In short: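 Synchronised C. elegans grown to late L4 on E. coli OP50 at 25 °C for 40 h, water-washed, and suspended in M9 at ~5−10 worms/μL. Dosed at 10 μM final (~2 nmol/mg worm) from DMSO stock, 6 or 12 h at rt. Washed in 0.1% SDS then water, frozen, lyophilised, weighed, extracted into cold MeOH/MeCN with internal standard. Quantified by LC-ESI-MS against blank-worm calibration; mean ± sd, n = 3.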
# O. volvulus L3 larvae = settings: 100 μM; cited from earlier work
# HEK 293T/17 cells = experiment: Mitochondrial-uncoupling assay; type: cell-based, human; settings: 50 μM compound, TMRE staining
# In short: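 HEK 293T/17 cells were trypsinised and suspended at 1−2 × 10^6 cells/mL in DMEM with 10% FBS, then given test compound (50 μM) or DMSO for 30 min at 37 °C. TMRE (~450 nM final) was added for 30 min in the dark at 37 °C. Cells were washed twice in 0.2% BSA/PBS, resuspended, and read by plate fluorescence (em 575 nm). Unstained and DMSO controls were included; mean ± sd, n = 3.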
# C. elegans [2] = experiment: Metabolism of closantel in C. elegans; type: in vitro ADME, Caenorhabditis elegans
smiles,measurement,setting,value
"Cc1cc(C(C#N)c2ccc(Cl)cc2)c(Cl)cc1NC(=O)c1cc(I)cc(I)c1O (centres unmarked) [Compound 1, closantel]",accumulation in C. elegans (in words),C. elegans [1],accumulated in C. elegans
same,effect on molting of O. volvulus L3 to L4 larvae,O. volvulus L3 larvae,inhibit the molting
same,mitochondrial-uncoupling (protonophoric) activity,HEK 293T/17 cells,mitochondrial-uncoupling activity
same,"sulfation, glycosylation and glucuronidation of the salicylate moiety in C. elegans homogenates",C. elegans [2],not observed
same,primary metabolic pathway in C. elegans,"C. elegans [2]; minor pathway, forms two monoiodoclosantel isomers",reductive deiodination
